Assay outcomes as filed in PubChem BioAssay.
An excerpt weighted towards active compounds, which were near 2.3% of everything screened.
TRPC4 act – TRPC4 (mouse) channel activation; Q9QUQ5; AID 2237; 0.49% of 310,000 active; B-score at 10 µM; HEK293 TRPC4beta/mu-opioid, Fluo4 calcium fluorescence; active compounds read high;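 active means B-score above 5 SD of library B-scores, and initial fluorescence ratio not above library mean plus 5 SD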;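 further: positive B-score marks a calcium rise read as TRPC4 activation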
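Assay system – TRPC4beta and mu-opioid receptor HEK293 stable cells · Measured by – Fluo4 fluorescence, kinetic · Schedule – dye loading 45 min room temperature, 110 s kinetic read · Read-out – B-scored integrated calcium fluorescence ratio · Controls – buffer and maximal DAMGO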
TRPC6 inh – inhibitors of mouse TRPC6 channel. Q61143. AID 2553. HEK293-TRPC6, membrane potential dye, ACh-evoked depolarization; active compounds read low. B-score at 10 µM. 1.1% of 310,000 active;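 active means B-score under library mean minus 3 SD, initial fluorescence not abnormally high, positive integrated signal ratio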;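 further: B-score derived from integrated fluorescence ratio over the kinetic read; more negative B-score means stronger inhibition of depolarization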
Target sequence (Q61143 whole entry, looked up): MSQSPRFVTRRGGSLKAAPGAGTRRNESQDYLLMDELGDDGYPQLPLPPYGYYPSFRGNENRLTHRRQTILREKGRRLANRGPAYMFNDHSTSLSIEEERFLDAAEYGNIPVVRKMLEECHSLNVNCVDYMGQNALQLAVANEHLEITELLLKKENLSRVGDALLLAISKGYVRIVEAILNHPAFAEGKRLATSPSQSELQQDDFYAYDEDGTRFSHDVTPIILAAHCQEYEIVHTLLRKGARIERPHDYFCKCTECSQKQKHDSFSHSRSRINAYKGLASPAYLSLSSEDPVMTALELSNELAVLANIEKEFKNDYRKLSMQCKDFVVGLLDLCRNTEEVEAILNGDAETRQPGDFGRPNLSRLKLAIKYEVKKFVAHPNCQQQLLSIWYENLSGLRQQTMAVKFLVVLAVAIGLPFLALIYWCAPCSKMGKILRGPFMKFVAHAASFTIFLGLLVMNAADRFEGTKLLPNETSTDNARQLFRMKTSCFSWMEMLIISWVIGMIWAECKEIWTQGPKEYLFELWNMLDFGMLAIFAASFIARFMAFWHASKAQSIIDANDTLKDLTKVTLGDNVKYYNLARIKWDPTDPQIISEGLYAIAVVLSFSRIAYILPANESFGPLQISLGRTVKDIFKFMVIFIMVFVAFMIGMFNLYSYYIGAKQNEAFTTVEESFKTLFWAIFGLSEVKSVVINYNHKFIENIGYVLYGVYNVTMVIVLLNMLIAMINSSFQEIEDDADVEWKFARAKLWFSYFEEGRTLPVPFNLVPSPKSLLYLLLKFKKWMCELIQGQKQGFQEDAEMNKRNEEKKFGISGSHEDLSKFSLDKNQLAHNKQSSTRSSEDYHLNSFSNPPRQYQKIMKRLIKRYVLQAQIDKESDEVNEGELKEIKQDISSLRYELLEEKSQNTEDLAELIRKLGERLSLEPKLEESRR
TRPC6 act – activates the mouse TRPC6 cation channel; AID 2550; 0.13% of 310,000 active; HEK293-TRPC6 membrane potential dye fluorescence; active compounds read high; B-score at 10 µM; Q61143;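 active means B-score of the integrated fluorescence ratio above library mean plus 3 SD, and starting fluorescence ratio within library mean plus 5 SD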;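 further: higher score means more depolarization so channel activation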
TRPC4 inh – inhibitors of mouse TRPC4 channel; Q9QUQ5; HEK293 TRPC4beta/mu-opioid, DAMGO-evoked Fluo4 calcium flux; active compounds read low; B-score at 10 µM; 0.39% of 300,000 active; AID 2247;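 active means B-score over 3 SD under the library average, no early fluorescence shift, positive overall ratio signal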
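System: stable TRPC4beta/mu-opioid receptor HEK293 cells; Dosing: single-point compound dosing; Measured by: Fluo4 Ca2+ flux fluorescence; Read-out basis: per-well B score of integrated baseline-normalized Fluo4 ratio.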
TRPC4 PAM – allosterically enhances the mouse TRPC4 cation channel. AID 2227. B-score at 10 µM. 0.42% of 310,000 active. Q9QUQ5. HEK293 TRPC4beta/mu-opioid, DAMGO EC20, Fluo-4 Ca2+ flux; active compounds read high;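 active means B-score of calcium response area above 5 SD of library B-scores, with initial fluorescence ratio within 5 SD of library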;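 further: B-score of integrated fluorescence ratio over time as area under calcium response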
TRPC4 sel inh 2 – mouse TRPC4 off-target activity of TRPC6 inhibitors, second screen; shares compounds with TRPC6 inh; HEK293 TRPC4/MOR, membrane potential dye fluorescence; channel activated by saturating DAMGO dose; inhibition, % at 10 µM; 42% of 920 active; AID 2776;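 active means compounds whose fluorescence signal differed from control wells by over 3 SD, either direction, in both duplicate plates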
TRPC4 spec – mouse TRPC4 off-target activity of TRPC6 inhibitors | shares compounds with TRPC6 inh | HEK293 TRPC4/mu-opioid, membrane potential fluorescence | activity change, negative = inhibition, % at 10 µM | 61% of 920 active | AID 2777;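 active means rise or fall in signal beyond 3 SD of buffer-only wells in both replicate plates, either sign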;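 further: integrated kinetic ratio of fluorescence range over baseline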
HEK293 MPD ctr 2-1 – parental HEK293 nonspecific activity of TRPC6 inhibitors, second screen. shares compounds with TRPC6 inh. AID 2779. signal change vs control, % at 10 µM. parental HEK293 membrane potential dye fluorescence; maximal acetylcholine challenge after compound addition. 31% of 920 active;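 active means membrane potential signal moving either way by over 3 SD of the maximum-effect control, in both duplicate plates, meaning non-specific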
HEK293 MPD ctr-1 – checks TRPC6 inhibitor effects in parental HEK293 cells; 60% of 920 active; membrane potential signal change, % at 10 µM; shares compounds with TRPC6 inh; parental HEK293 membrane potential dye fluorescence;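 active means membrane potential signal shifting up or down by more than 3 SD of buffer-only wells, on both duplicate plates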
HEK293 MPD ctr-2 – checks TRPC6 modulator effects in parental HEK293 cells; shares compounds with TRPC6 inh; membrane potential dye fluorescence; membrane potential signal change, % at 10 µM; 51% of 2,400 active;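 active means membrane potential signal moves up or down beyond 5 SD from buffer-only wells, on both duplicate plates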
HEK293 MPD ctr 2-2 – parental HEK293 nonspecific activity of TRPC6 modulators, second screen | 14% of 2,400 active | shares compounds with TRPC6 inh | AID 488926 | membrane potential dye fluorescence; after compound, maximal acetylcholine stimulation | inhibition, % at 10 µM;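 active means membrane potential signal drops by more than 5 SD from the mean control signal, in both duplicate plates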;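 further: plate controls were acetylcholine ECmax control wells for no effect and buffer only wells for full effect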
TRPC4/MOR mod – selectivity of TRPC6 modulators against mouse TRPC4 | 69% of 2,400 active | HEK293 TRPC4/mu-opioid, membrane potential fluorescence | percent change from control (negative = decrease, positive = increase), % at 10 µM | shares compounds with TRPC6 inh;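 active means membrane potential signal moved up or down beyond 5 SD of buffer control wells, in both duplicate plates, actives on both sides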;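 further: plate controls were assay buffer wells for no effect and DAMGO maximal-effect wells for full effect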
TRPC4 ctr inh 2 – mouse TRPC4 off-target activity of TRPC6 modulators, second screen; shares compounds with TRPC6 inh; HEK293 TRPC4/mu-opioid, membrane potential dye fluorescence; stimulated with maximal-effect DAMGO; inhibition, % at 10 µM; 55% of 2,400 active;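 active means drop in membrane potential signal beyond 5 SD of the control wells in both duplicate plates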;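 further: TRPC4 counter screen for TRPC6 hits run under conditions tuned for TRPC6 not TRPC4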
TRPC6 inh conf – confirmation of mouse TRPC6 inhibitors. shares compounds with TRPC6 inh. HEK293-TRPC6, membrane potential dye, ACh-evoked depolarization. inhibition, % at 10 µM. 43% of 3,300 active;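 active means fluorescence ratio falls more than 5 SD below the full-stimulation control mean, in both duplicate runs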;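 further: integrated fluorescence ratio of peak minus minimum over baseline after agonist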
TRPC6 act conf – confirmation of mouse TRPC6 activators. 11% of 2,800 active. HEK293-TRPC6 membrane potential dye fluorescence, FDSS. shares compounds with TRPC6 inh. activation, % at 10 µM;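 active means ratio signal rise beyond 5 SD above unstimulated control wells' mean, seen in both duplicate runs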;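 further: plate controls were buffer EC0 wells for no effect and acetylcholine ECmax response for full effect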
* marks the source's active call; other numbers are inactive results; i = inactive; / = no result given.

SMILES | TRPC4 act | TRPC6 inh | TRPC6 act | TRPC4 inh | TRPC4 PAM | HEK293 MPD ctr-2 | HEK293 MPD ctr 2-2 | TRPC4/MOR mod | TRPC4 ctr inh 2 | TRPC6 inh conf | TRPC6 act conf | others
CCN1CCN(CCCOc2ccc(Cl)cc2Br)CC1 | i | i | i | i | i | / | / | / | / | / | /
O=C1c2cccc3c(Nc4ccccc4Cl)c([N+](=O)[O-])cc(c23)C(=O)N1CCO | i | -10.1* | i | i | i | -100.5%* | i | -25.5%* | 81.0%* | 47.0%* | i
CCn1c(C)nc2cc(C(=O)N/N=C(\C)c3ccc(OC)cc3O)ccc21 | i | i | i | i | i | / | / | / | / | / | /
CCOC(=O)c1ccc2ncc(C(=O)OCC)c(NCCN(C)C)c2c1 | i | -9.49* | i | i | i | / | / | / | / | i | i | TRPC4 sel inh 2=i;TRPC4 spec=-18.9%*;HEK293 MPD ctr 2-1=i;HEK293 MPD ctr-1=-296.5%*
CCC(=O)c1ccc(OCC(O)CNCc2ccc(F)cc2)cc1 (centres undefined) | i | i | i | i | i | / | / | / | / | / | /
CN(C)CCNc1cc(-c2ccncc2)nc2ccccc12 | i | -11.3* | i | i | 15* | -327.5%* | 90.0%* | -81.0%* | 77.5%* | 75.0%* | i
CC1CCN(C(=O)COC(=O)c2ccc3c(c2)OCO3)CC1 | i | i | i | i | i | / | / | / | / | / | /
CC(=O)Nc1ccc(OCC(=O)NCc2ccc3c(c2)OCO3)cc1 | i | i | i | i | i | / | / | / | / | / | /
CCOc1ccc(C(=O)C2CCN(C(=O)c3ccc([N+](=O)[O-])cc3)CC2)cc1 | i | i | i | i | i | / | / | / | / | / | /
COc1cccc(Nc2nc(NCC3CCCO3)c3ccccc3n2)c1 (centres undefined) | i | -11.1* | i | i | i | i | i | -21.5%* | 74.0%* | 58.0%* | i
CCCCCCCCCCn1ccc(=N)cc1 | i | -9.09* | i | i | i | / | / | / | / | 56.0%* | i | TRPC4 sel inh 2=i;TRPC4 spec=i;HEK293 MPD ctr 2-1=i;HEK293 MPD ctr-1=i
CN(C)CCCNC1CS(=O)(=O)CC1O (centres undefined) | i | -7.2* | i | i | i | / | / | / | / | i | i | TRPC4 sel inh 2=i;TRPC4 spec=i;HEK293 MPD ctr 2-1=i;HEK293 MPD ctr-1=i
O=C(c1cccc(Br)c1)N1CCN(S(=O)(=O)N2CCCCC2)CC1 | i | i | i | i | i | / | / | / | / | / | /
O=C(NCc1ccccc1)C1=C[C@@H](C2CCCCC2)C[C@@H](OCCCCO)O1 | i | i | i | i | i | / | / | / | / | / | /
COC(=O)c1ccc(NC(=O)N2CCCC(C(=O)c3ccccc3OC)C2)cc1 (centres undefined) | i | -9.16* | i | i | i | / | / | / | / | i | / | TRPC4 sel inh 2=i;TRPC4 spec=i;HEK293 MPD ctr 2-1=226.0%*;HEK293 MPD ctr-1=i
CCc1ccc(N/C(SC)=C(/C#N)C(N)=O)cc1 | i | i | i | i | i | / | / | / | / | / | /
COC(=O)C1CCN(Cc2c(C(=O)N3C[C@@H](C)O[C@@H](C)C3)nc3ccc(Cl)cn23)CC1 | i | i | i | i | i | / | / | / | / | / | /
CCN(CC)C(=O)COc1coc(CN2CCN(c3ccccc3F)CC2)cc1=O | i | i | i | i | i | / | / | / | / | / | /
COc1ccc(C(=O)OCC2CC(c3ccccc3)=NO2)cc1OC (centres undefined) | i | -5.07* | i | i | i | i | i | i | i | i | i
COc1ccc(-c2nnc(N(C)C(=O)c3cccnc3)s2)cc1 | i | -5.21* | i | i | i | i | i | i | i | i | i
Fc1ccc(CSc2nnc(-c3cccs3)o2)cc1 | i | -7.43* | i | i | i | / | / | / | / | i | i | TRPC4 sel inh 2=i;TRPC4 spec=i;HEK293 MPD ctr 2-1=i;HEK293 MPD ctr-1=i
CCOC(=O)c1cc2c(=O)n3ccccc3nc2n(CCCOC)c1=NC(=O)C(C)(C)C | i | -5.89* | i | i | i | -195.0%* | i | -27.0%* | 56.5%* | 50.5%* | i
CCN(CC)CCNc1cc(C)nc2c1C(=O)C(=O)C=C2N1CCCCC1 | i | -7.46* | i | i | i | -273.5%* | i | -46.5%* | 39.0%* | i | i
CN(C)CCC(O)(c1ccccc1)c1ccccc1 | i | i | i | i | i | / | / | / | / | / | /
CCCCc1c(C)c(C#N)c2nc3ccccc3n2c1NCCN(C)C | i | i | i | i | i | / | / | / | / | / | /
CN1CCN(c2ccccc2NC(=O)c2cc3ccccc3o2)CC1 | i | -12.8* | i | i | i | / | / | / | / | 71.9%* | i | TRPC4 sel inh 2=25.0%*;TRPC4 spec=-21.8%*;HEK293 MPD ctr 2-1=i;HEK293 MPD ctr-1=-212.0%*
CCCCn1c2ccc(F)cc2c2nnc(SCCN3CCCCC3)nc21 | i | -5.62* | i | i | i | -73.5%* | i | -19.0%* | 38.0%* | i | i
CCc1nnc(NC(=O)c2ccc(COc3cccc(C)c3)o2)s1 | i | i | i | i | i | / | / | / | / | / | /
